Reference: ChEMBL document CHEMBL1129430, “Synthesis and transporter binding properties of 3 beta-(4'-alkyl-, 4'-alkenyl-, and 4'-alkynylphenyl)nortropane-2 beta-carboxylic acid methyl esters: serotonin transporter selective analogs” (J Med Chem, 1996)

How the values were obtained:
[1] = molecular target: Monoamine transporters; Norepinephrine & serotonin (Rattus norvegicus) (UniProt P31652+Q9WTR4); assay: Selectivity for norepinephrine and serotonin transporters; assay type: protein assay
Method in brief: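 The NE/5-HT IC50 ratio is derived from IC50 values from two binding assays in rat brain. One is [3H]nisoxetine binding in midbrain (NE transporter). The other is [3H]paroxetine binding in frontal cortex (5-HT transporter).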

[2] = molecular target: Norepinephrine transporter (Rattus norvegicus, UniProt Q9WTR4); assay: Inhibition of [3H]nisoxetine binding to the norepinephrine transporter in rat midbrain.
[3] = molecular target: Sodium-dependent serotonin transporter (Rattus norvegicus, UniProt P31652); assay: Inhibition of [3H]paroxetine binding to serotonin transporter in rat frontal cortex; assay type: tissue-based
[4] = molecular target: Sodium-dependent dopamine transporter (Rattus norvegicus, UniProt P23977); assay: Inhibition of [3H]WIN-35428 binding to the dopamine transporter in rat striata.
[5] = molecular target: Monoamine transporters; serotonin & dopamine (Rattus norvegicus) (UniProt P31652+P23977); assay: Selectivity for dopamine and serotonin transporters; assay type: protein assay
Sequence of Monoamine transporters; serotonin & dopamine (Rattus norvegicus) (P23977 whole entry, looked up): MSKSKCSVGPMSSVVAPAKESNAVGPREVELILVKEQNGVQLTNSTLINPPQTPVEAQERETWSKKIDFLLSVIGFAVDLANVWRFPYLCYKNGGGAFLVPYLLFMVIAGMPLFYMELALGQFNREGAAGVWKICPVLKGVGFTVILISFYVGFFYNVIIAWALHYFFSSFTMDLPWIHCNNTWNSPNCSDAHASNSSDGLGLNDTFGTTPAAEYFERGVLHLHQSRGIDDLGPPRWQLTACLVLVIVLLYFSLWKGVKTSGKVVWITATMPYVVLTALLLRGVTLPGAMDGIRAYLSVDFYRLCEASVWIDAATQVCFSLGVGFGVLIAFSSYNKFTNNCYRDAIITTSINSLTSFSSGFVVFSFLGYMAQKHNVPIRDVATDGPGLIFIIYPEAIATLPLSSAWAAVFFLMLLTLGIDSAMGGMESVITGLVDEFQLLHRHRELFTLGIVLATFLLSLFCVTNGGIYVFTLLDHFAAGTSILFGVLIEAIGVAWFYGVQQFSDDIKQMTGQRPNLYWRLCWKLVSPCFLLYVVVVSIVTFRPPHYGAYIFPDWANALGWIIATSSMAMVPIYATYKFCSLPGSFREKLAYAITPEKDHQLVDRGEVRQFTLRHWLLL
Sequence of Monoamine transporters; serotonin & dopamine (Rattus norvegicus) (P31652 whole entry, looked up): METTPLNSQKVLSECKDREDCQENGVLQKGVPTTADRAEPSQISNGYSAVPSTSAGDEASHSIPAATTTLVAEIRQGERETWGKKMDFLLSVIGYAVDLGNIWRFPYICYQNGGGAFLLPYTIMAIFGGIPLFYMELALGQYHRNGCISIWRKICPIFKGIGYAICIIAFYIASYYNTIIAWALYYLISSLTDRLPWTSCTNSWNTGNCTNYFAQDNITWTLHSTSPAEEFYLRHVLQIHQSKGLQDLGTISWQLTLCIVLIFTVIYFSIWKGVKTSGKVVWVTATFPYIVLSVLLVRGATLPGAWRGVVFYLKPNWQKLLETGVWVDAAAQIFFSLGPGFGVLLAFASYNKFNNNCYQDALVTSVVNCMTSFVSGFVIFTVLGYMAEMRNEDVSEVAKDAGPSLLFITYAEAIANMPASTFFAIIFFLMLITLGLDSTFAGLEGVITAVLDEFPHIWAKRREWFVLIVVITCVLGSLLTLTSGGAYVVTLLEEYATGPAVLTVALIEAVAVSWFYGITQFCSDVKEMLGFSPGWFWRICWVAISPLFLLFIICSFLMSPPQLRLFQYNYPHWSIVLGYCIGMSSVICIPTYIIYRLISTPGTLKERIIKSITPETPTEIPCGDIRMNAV

Sequence of Norepinephrine transporter (Q9WTR4 whole entry): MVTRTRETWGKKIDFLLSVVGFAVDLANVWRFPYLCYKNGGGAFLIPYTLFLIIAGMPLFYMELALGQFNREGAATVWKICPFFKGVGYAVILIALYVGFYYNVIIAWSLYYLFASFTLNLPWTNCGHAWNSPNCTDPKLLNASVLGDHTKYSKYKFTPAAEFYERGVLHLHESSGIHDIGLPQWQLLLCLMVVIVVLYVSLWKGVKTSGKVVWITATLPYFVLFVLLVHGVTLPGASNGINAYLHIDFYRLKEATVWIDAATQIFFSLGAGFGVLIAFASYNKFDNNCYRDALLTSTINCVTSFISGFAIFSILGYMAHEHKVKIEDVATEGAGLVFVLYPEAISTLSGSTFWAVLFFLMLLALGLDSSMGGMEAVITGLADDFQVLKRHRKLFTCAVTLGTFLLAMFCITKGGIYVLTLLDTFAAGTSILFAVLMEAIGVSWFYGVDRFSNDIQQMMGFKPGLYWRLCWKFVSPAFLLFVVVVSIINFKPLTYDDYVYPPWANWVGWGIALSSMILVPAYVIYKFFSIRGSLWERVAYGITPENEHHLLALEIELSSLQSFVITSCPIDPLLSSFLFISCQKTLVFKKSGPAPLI
Sequence of Sodium-dependent serotonin transporter (P31652 whole entry): as the sequence (P31652 whole entry, looked up) above
Sequence of Sodium-dependent dopamine transporter (P23977 whole entry): as the sequence (P23977 whole entry, looked up) above

C#Cc1ccc(C2CC3CCC(C2C(=O)OC)N3C)cc1 (stereo not given)
Ratio [1]: 19
IC50 [2]: 0.0832 µM
IC50 [3]: 0.0044 µM
IC50 [4]: 0.0012 µM
Ratio [5]: 0.27

C=Cc1ccc(C2CC3CCC(C2C(=O)OC)N3C)cc1 (stereo not given)
Ratio [1]: 8.2
IC50 [2]: 0.078 µM
IC50 [3]: 0.0095 µM
IC50 [4]: 0.00124 µM
Ratio [5]: 0.13

C/C=C/c1ccc(C2CC3CCC(N3)C2C(=O)OC)cc1 (trans isomer)
Ratio [1]: 42
IC50 [2]: 0.054 µM
IC50 [3]: 0.0013 µM
IC50 [4]: 0.0286 µM
Ratio [5]: 22

C/C=C/c1ccc(C2CC3CCC(C2C(=O)OC)N3C)cc1 (stereo not given)
Ratio [1]: 140
IC50 [2]: 1.59 µM
IC50 [4]: 0.00529 µM
Ratio [5]: 0.46

COC(=O)C1C2CCC(CC1c1ccc(C(C)C)cc1)N2 (stereo not given)
Ratio [1]: 21
IC50 [4]: 0.32 µM

C/C=C\c1ccc(C2CC3CCC(C2C(=O)OC)N3C)cc1 (stereo not given)
Ratio [1]: 395
IC50 [2]: 2.8 µM
IC50 [3]: 0.00709 µM
IC50 [4]: 0.015 µM
Ratio [5]: 2.1

CCc1ccc(C2CC3CCC(N3)C2C(=O)OC)cc1 (stereo not given)
Ratio [1]: 15
IC50 [2]: 0.122 µM
IC50 [4]: 0.0499 µM
Ratio [5]: 6.1

CC#Cc1ccc(C2CC3CCC(N3)C2C(=O)OC)cc1 (stereo not given)
Ratio [1]: 37
IC50 [2]: 0.116 µM
IC50 [3]: 0.00316 µM
IC50 [4]: 0.00611 µM
Ratio [5]: 1.93

CCCc1ccc(C2CC3CCC(N3)C2C(=O)OC)cc1 (stereo not given)
Ratio [1]: 21
IC50 [2]: 0.532 µM
IC50 [3]: 0.026 µM
IC50 [4]: 0.212 µM
Ratio [5]: 8.2

C=Cc1ccc(C2CC3CCC(N3)C2C(=O)OC)cc1 (stereo not given)
Ratio [1]: 6.6
IC50 [2]: 0.0149 µM
IC50 [4]: 0.00173 µM
Ratio [5]: 0.77

CCCc1ccc(C2CC3CCC(C2C(=O)OC)N3C)cc1 (stereo not given)
Ratio [1]: 56
IC50 [2]: 3.92 µM
IC50 [4]: 0.0685 µM
Ratio [5]: 0.97

C#Cc1ccc(C2CC3CCC(N3)C2C(=O)OC)cc1 (stereo not given)
Ratio [1]: 13.7
IC50 [2]: 0.0218 µM
IC50 [3]: 0.00159 µM
IC50 [4]: 0.00124 µM
Ratio [5]: 0.78

CC#Cc1ccc(C2CC3CCC(C2C(=O)OC)N3C)cc1 (stereo not given)
Ratio [1]: 52
IC50 [2]: 0.82 µM
IC50 [4]: 0.00237 µM
Ratio [5]: 0.15

COC(=O)C1C(c2ccc(C(C)C)cc2)CC2CCC1N2C (stereo not given)
Ratio [1]: 392
IC50 [2]: 75 µM
IC50 [3]: 0.191 µM
IC50 [4]: 0.597 µM
Ratio [5]: 3.1

CCc1ccc(C2CC3CCC(C2C(=O)OC)N3C)cc1 (stereo not given)
Ratio [1]: 142
IC50 [2]: 4.03 µM
IC50 [4]: 0.055 µM
Ratio [5]: 1.9

C=CCc1ccc(C2CC3CCC(C2C(=O)OC)N3C)cc1 (stereo not given)
Ratio [1]: 87
IC50 [2]: 2.48 µM
IC50 [3]: 0.0284 µM
IC50 [4]: 0.0328 µM
Ratio [5]: 1.16

C=C(C)c1ccc(C2CC3CCC(N3)C2C(=O)OC)cc1 (stereo not given)
Ratio [1]: 240
IC50 [2]: 0.144 µM
IC50 [3]: 0.0006 µM
IC50 [4]: 0.023 µM
Ratio [5]: 38

C=CCc1ccc(C2CC3CCC(N3)C2C(=O)OC)cc1 (stereo not given)
Ratio [1]: 15
IC50 [2]: 0.0897 µM
IC50 [3]: 0.0062 µM
IC50 [4]: 0.0565 µM
Ratio [5]: 9.1

C=C(C)c1ccc(C2CC3CCC(C2C(=O)OC)N3C)cc1 (stereo not given)
Ratio [1]: 425
IC50 [2]: 1.33 µM
IC50 [4]: 0.0141 µM
Ratio [5]: 4.6

C/C=C\c1ccc(C2CC3CCC(N3)C2C(=O)OC)cc1 (cis isomer)
Ratio [1]: 128
IC50 [2]: 0.147 µM
IC50 [3]: 0.00115 µM
IC50 [4]: 0.0316 µM
Ratio [5]: 28

COC(=O)[C@@H]1C2CCC(C[C@@H]1OC(=O)c1ccccc1)N2 (stereo not given in full)
Ratio [1]: 1.1
IC50 [2]: 0.139 µM
IC50 [3]: 0.127 µM
IC50 [4]: 0.206 µM
Ratio [5]: 1.6
